Measurements reported in ChEMBL document CHEMBL4387724, “2-Pyridineformamide N(4)-ring incorporated thiosemicarbazones inhibit MCF-7 cells by inhibiting JNK pathway” (Bioorg Med Chem Lett, 2019).

Columns and labels:
HeLa [1] = assay: Cytotoxicity against human HeLa cells assessed as reduction in cell growth at 1 uM incubated for 72 hrs by MTT assay relative to control; format: functional; details: read-out: GI
Procedure, shortened: (§1)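 Cells grown in DMEM with 10% FBS and penicillin-streptomycin at 37 °C, 5% CO2, seeded at 3000 cells/well and attached overnight. Screening series given at 1, 3, 10, 100 μM; follow-up agent at 100 nM–3 μM; both 72 h, with 0.1% DMSO vehicle. MTT (5 mg/mL stock) added for 3 h at 37 °C, formazan dissolved in DMSO, absorbance read at 570 nm. Viability expressed as % of DMSO-treated wells from replicates.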

A-375 [2] = assay: Cytotoxicity against human A375 cells assessed as reduction in cell growth incubated for 72 hrs by MTT assay; format: functional, cell-based; details: A-375, 72 h; procedure, shortened: as §1
A-431 [3] = assay: Cytotoxicity against human A431 cells assessed as reduction in cell growth at 10 uM incubated for 72 hrs by MTT assay relative to control; format: functional; details: A-431, 72 h, read-out: GI; procedure, shortened: as §1
MCF7 [4] = assay: Cytotoxicity against human MCF7 cells assessed as reduction in cell growth at 10 uM incubated for 72 hrs by MTT assay relative to control; format: functional; details: MCF7, 72 h, read-out: GI; procedure, shortened: as §1
MCF7 [5] = assay: Cytotoxicity against human MCF7 cells assessed as reduction in cell growth incubated for 72 hrs by MTT assay; format: functional, cell-based; details: MCF7, 72 h; procedure, shortened: as §1
MCF7 [6] = assay: Cytotoxicity against human MCF7 cells assessed as reduction in cell growth at 30 uM incubated for 72 hrs by MTT assay relative to control; format: functional; details: MCF7, 72 h, read-out: GI
MCF7 [7] = assay: Cytotoxicity against human MCF7 cells assessed as reduction in cell growth at 3 uM incubated for 72 hrs by MTT assay relative to control; format: functional; details: MCF7, 72 h, read-out: GI; procedure, shortened: as §1
HeLa [8] = assay: Cytotoxicity against human HeLa cells assessed as reduction in cell growth at 10 uM incubated for 72 hrs by MTT assay relative to control; format: functional; details: read-out: GI; procedure, shortened: as §1
HeLa [9] = assay: Cytotoxicity against human HeLa cells assessed as reduction in cell growth incubated for 72 hrs by MTT assay; format: functional, cell-based; procedure, shortened: as §1
A-375 [10] = assay: Cytotoxicity against human A375 cells assessed as reduction in cell growth at 3 uM incubated for 72 hrs by MTT assay relative to control; format: functional; details: A-375, 72 h, read-out: GI; procedure, shortened: as §1
A-431 [11] = assay: Cytotoxicity against human A431 cells assessed as reduction in cell growth incubated for 72 hrs by MTT assay; format: functional, cell-based; details: A-431, 72 h; procedure, shortened: as §1
A-431 [12] = assay: Cytotoxicity against human A431 cells assessed as reduction in cell growth at 100 uM incubated for 72 hrs by MTT assay relative to control; format: functional; details: A-431, 72 h, read-out: GI; procedure, shortened: as §1
HeLa [13] = assay: Cytotoxicity against human HeLa cells assessed as reduction in cell growth at 100 uM incubated for 72 hrs by MTT assay relative to control; format: functional; details: read-out: GI; procedure, shortened: as §1
MCF7 [14] = assay: Cytotoxicity against human MCF7 cells assessed as reduction in cell growth at 1 uM incubated for 72 hrs by MTT assay relative to control; format: functional; details: MCF7, 72 h, read-out: GI; procedure, shortened: as §1
A-431 [15] = assay: Cytotoxicity against human A431 cells assessed as reduction in cell growth at 3 uM incubated for 72 hrs by MTT assay relative to control; format: functional; details: A-431, 72 h, read-out: GI; procedure, shortened: as §1
HeLa [16] = assay: Cytotoxicity against human HeLa cells assessed as reduction in cell growth at 30 uM incubated for 72 hrs by MTT assay relative to control; format: functional; details: read-out: GI
A-375 [17] = assay: Cytotoxicity against human A375 cells assessed as reduction in cell growth at 10 uM incubated for 72 hrs by MTT assay relative to control; format: functional; details: A-375, 72 h, read-out: GI; procedure, shortened: as §1
A-375 [18] = assay: Cytotoxicity against human A375 cells assessed as reduction in cell growth at 1 uM incubated for 72 hrs by MTT assay relative to control; format: functional; details: A-375, 72 h, read-out: GI; procedure, shortened: as §1
A-375 [19] = assay: Cytotoxicity against human A375 cells assessed as reduction in cell growth at 100 uM incubated for 72 hrs by MTT assay relative to control; format: functional; details: A-375, 72 h, read-out: GI; procedure, shortened: as §1
A-375 [20] = assay: Cytotoxicity against human A375 cells assessed as reduction in cell growth at 30 uM incubated for 72 hrs by MTT assay relative to control; format: functional; details: A-375, 72 h, read-out: GI
A-431 [21] = assay: Cytotoxicity against human A431 cells assessed as reduction in cell growth at 1 uM incubated for 72 hrs by MTT assay relative to control; format: functional; details: A-431, 72 h, read-out: GI; procedure, shortened: as §1
HeLa [22] = assay: Cytotoxicity against human HeLa cells assessed as reduction in cell growth at 3 uM incubated for 72 hrs by MTT assay relative to control; format: functional; details: read-out: GI; procedure, shortened: as §1
A-431 [23] = assay: Cytotoxicity against human A431 cells assessed as reduction in cell growth at 30 uM incubated for 72 hrs by MTT assay relative to control; format: functional; details: A-431, 72 h, read-out: GI
MCF7 [24] = assay: Cytotoxicity against human MCF7 cells assessed as reduction in cell growth at 100 uM incubated for 72 hrs by MTT assay relative to control; format: functional; details: MCF7, 72 h, read-out: GI; procedure, shortened: as §1

| Structure (SMILES) | inhibition of growth at 1 µM (HeLa [1]) [%] | IC50 (A-375 [2]) [µM] | inhibition of growth at 10 µM (A-431 [3]) [%] | inhibition of growth at 10 µM (MCF7 [4]) [%] | IC50 (MCF7 [5]) [µM] | inhibition of growth at 30 µM (MCF7 [6]) [%] | inhibition of growth at 3 µM (MCF7 [7]) [%] | inhibition of growth at 10 µM (HeLa [8]) [%] | IC50 (HeLa [9]) [µM] | inhibition of growth at 3 µM (A-375 [10]) [%] | IC50 (A-431 [11]) [µM] | inhibition of growth at 100 µM (A-431 [12]) [%] | inhibition of growth at 100 µM (HeLa [13]) [%] | inhibition of growth at 1 µM (MCF7 [14]) [%] | inhibition of growth at 3 µM (A-431 [15]) [%] | inhibition of growth at 30 µM (HeLa [16]) [%] | inhibition of growth at 10 µM (A-375 [17]) [%] | inhibition of growth at 1 µM (A-375 [18]) [%] | inhibition of growth at 100 µM (A-375 [19]) [%] | inhibition of growth at 30 µM (A-375 [20]) [%] | also measured |
| --- | --- | --- | --- | --- | --- | --- | --- | --- | --- | --- | --- | --- | --- | --- | --- | --- | --- | --- | --- | --- | --- |
| N/C(=N\NC(=S)N1CCOCC1)c1ccc(F)cn1 | 21.4 | 1.5 | 66.9 | 39.5 | 22.1 | 56.7 | 33.9 | 81.9 | 1.7 | 66.4 | 4 | 85.6 | 81.2 | 12.4 | 47 | 84.5 | 70.3 | 44.5 | 86.2 | 85.9 | inhibition of growth at 1 µM (A-431 [21]): 31.8%; inhibition of growth at 3 µM (HeLa [22]): 59.7%; inhibition of growth at 30 µM (A-431 [23]): 82.3%; inhibition of growth at 100 µM (MCF7 [24]): 61.5% |
| N/C(=N\NC(=S)N1CCOCC1)c1ccccn1 | 12.7 | 0.68 | 69.4 | 66.7 | 4.7 | 78.1 | 44.5 | 56.3 | 7.3 | 19.3 | 4.8 | 84.6 | 87.2 | 14.7 | 43.1 | 82.8 | 18.3 | 26.8 | 14 | 15 | inhibition of growth at 1 µM (A-431 [21]): 29.2%; inhibition of growth at 3 µM (HeLa [22]): 40%; inhibition of growth at 30 µM (A-431 [23]): 78.8%; inhibition of growth at 100 µM (MCF7 [24]): 81.6% |
| N/C(=N\NC(=S)N1CCCC1)c1ccccn1 | 24.7 | 0.6 | 77.2 | 51.7 | 3.6 | 54.6 | 49.8 | 63.5 | 6.2 | 80 | 1.7 | 83.8 | 89.1 | 45.9 | 70.9 | 84.5 | 83.9 | 65.7 | 87.8 | 86 | inhibition of growth at 1 µM (A-431 [21]): 39.8%; inhibition of growth at 3 µM (HeLa [22]): 38.5%; inhibition of growth at 30 µM (A-431 [23]): 85.2%; inhibition of growth at 100 µM (MCF7 [24]): 74.9% |
| Cc1cccc(/C(N)=N/NC(=S)N2CCN(c3ccccn3)CC2)n1 | 51.8 | 0.85 | 43 | 20.8 | > 100 | 36 | 27.1 | 72.8 | 0.9 | 61.8 | 19.6 | 78.9 | 86.3 | 8.5 | 34.3 | 86.3 | 63.3 | 58.4 | 83.8 | 74.8 | inhibition of growth at 1 µM (A-431 [21]): 9.2%; inhibition of growth at 3 µM (HeLa [22]): 72.7%; inhibition of growth at 30 µM (A-431 [23]): 57.4%; inhibition of growth at 100 µM (MCF7 [24]): 49.8% |
| Cc1cccc(/C(N)=N/NC(=S)N2CCCC2)n1 | 8.7 | 2.9 | 67.6 | 38.2 | 61.8 | 40.1 | 26.6 | 79.2 | 2.7 | 51.3 | 4 | 86.8 | 80.1 | 17.4 | 47.2 | 74.5 | 55.9 | 13.6 | 66.3 | 60.8 | inhibition of growth at 1 µM (A-431 [21]): 21%; inhibition of growth at 3 µM (HeLa [22]): 56.8%; inhibition of growth at 30 µM (A-431 [23]): 72.2%; inhibition of growth at 100 µM (MCF7 [24]): 61.8% |
| Cc1ccnc(/C(N)=N/NC(=S)N2CCN(c3ccccn3)CC2)c1 | 40.4 | 0.78 | 44 | 32.1 | 12.3 | 63.8 | 32.8 | 49.2 | 10.5 | 74.8 | 15.5 | 75.5 | 85.6 | 21 | 34.7 | 77 | 76 | 64.4 | 81 | 79.4 | inhibition of growth at 1 µM (A-431 [21]): 28.9%; inhibition of growth at 3 µM (HeLa [22]): 42.5%; inhibition of growth at 30 µM (A-431 [23]): 65.7%; inhibition of growth at 100 µM (MCF7 [24]): 63.4% |
| Cc1cccc(/C(N)=N/NC(=S)N2CCCCC2)n1 | 27 | 1 | 47.8 | 39 | 74 | 43 | 27.1 | 83.5 | 2 | 63.2 | 12.4 | 77.5 | 85.4 | 19.5 | 36.6 | 83.5 | 76.4 | 49.9 | 85.7 | 80.9 | inhibition of growth at 1 µM (A-431 [21]): 35%; inhibition of growth at 3 µM (HeLa [22]): 68.9%; inhibition of growth at 30 µM (A-431 [23]): 65.2%; inhibition of growth at 100 µM (MCF7 [24]): 54% |
| Cc1ccnc(/C(N)=N/NC(=S)N2CCSCC2)c1 | 41.1 | 1.2 | 60 | 62.5 | 6.9 | 74.2 | 33.8 | 39.2 | 15.5 | 67.2 | 7.2 | 79.6 | 91.6 | 3.89 | 34.7 | 78.3 | 74.5 | 47.7 | 89.9 | 84.9 | inhibition of growth at 1 µM (A-431 [21]): 34.6%; inhibition of growth at 3 µM (HeLa [22]): 40.4%; inhibition of growth at 30 µM (A-431 [23]): 75.3%; inhibition of growth at 100 µM (MCF7 [24]): 76.8% |
| N/C(=N\NC(=S)N1CCSCC1)c1ccc(F)cn1 | 19.6 | 0.9 | 61.8 | 38.1 | 21.4 | 58.8 | 35.4 | 70.5 | 1.7 | 62.2 | 1.2 | 86.6 | 88.1 | 30.6 | 61.2 | 81.7 | 70.9 | 55.1 | 83.2 | 78.7 | inhibition of growth at 1 µM (A-431 [21]): 48.7%; inhibition of growth at 3 µM (HeLa [22]): 62.9%; inhibition of growth at 30 µM (A-431 [23]): 84.6%; inhibition of growth at 100 µM (MCF7 [24]): 65.7% |
